{"data": "Experimental data gathered from unrelated publications", "target": "Serine/threonine-protein kinase MARK2 (MARK2, Homo sapiens, UniProt Q7KZI7)", "observed": "enzyme activity", "mode": "inhibitor", "note": "Compare with care: the assays were run in different laboratories."}
{"SMILES": "Cc1nn(CC(F)(F)F)cc1Nc1ncc(Br)c(NCc2ccc(S(N)(=O)=O)cc2)n1", "assay": "radiometric", "setting": "1 µM", "remaining activity [%]": 89}
{"SMILES": "CC(C)(C)c1nc(-c2cccc(NS(=O)(=O)c3c(F)cccc3F)c2F)c(-c2ccnc(N)n2)s1", "assay": "radiometric", "setting": "1 µM", "remaining activity [%]": 94}
{"SMILES": "O=C(Nc1cnn(-c2csc(C(=O)NC3COC3)c2)c1)Nc1c(F)cccc1Cl", "setting": "5 µM", "remaining activity [%]": 90.7}
{"SMILES": "CC(C)(O)[C@H]1CC[C@H](Nc2ccc3ncc(-c4cccc(C(F)(F)F)c4)n3n2)CC1", "setting": "1 µM", "remaining activity [%]": 101}
{"SMILES": "NS(=O)(=O)c1ccc(CNc2nc(Nc3cccc(NC(=O)N4CCCC4)c3)ncc2Br)cc1", "assay": "radiometric", "setting": "1 µM", "remaining activity [%]": 57}
{"SMILES": "CC(C)(C)c1nc2c(s1)c1nc(N)ncc1c1ccc(NS(=O)(=O)c3c(F)cccc3F)c(F)c12", "assay": "radiometric", "setting": "1 µM", "remaining activity [%]": 92}
{"SMILES": "Cc1cnc(NC2CCOCC2)nc1-n1cnc(C(=O)NC(CN)c2cc(F)cc(Cl)c2)c1 (centres unmarked)", "assay": "radiometric", "setting": "1 µM", "remaining activity [%]": 45}
{"SMILES": "CCN(CC)c1ccc(C2=NNC(=O)CC2C)cc1[N+](=O)[O-] (centres unmarked)", "setting": "10 µM", "remaining activity [%]": 90}
{"SMILES": "CCCOc1ccc(OC)c(F)c1C(=O)c1ccc(C(=O)N[C@@H]2CNC[C@H]2NC(=O)c2ccc3[nH]ncc3c2)cc1", "setting": "10 µM", "remaining activity [%]": 33}
{"SMILES": "Cc1nn(CC(F)(F)F)cc1Nc1ncc(C2CC2)c(NCCc2c[nH]cn2)n1", "assay": "radiometric", "setting": "1 µM", "remaining activity [%]": 90}
{"SMILES": "Oc1cccc(-c2nc(N3CCOCC3)c3oc4ncccc4c3n2)c1", "setting": "10 µM", "remaining activity [%]": 107}
{"SMILES": "Cc1nn(CC(F)(F)F)cc1Nc1ncc(Br)c(NCCCNC(=O)C2CCC2)n1", "assay": "radiometric", "setting": "1 µM", "remaining activity [%]": 19}
{"SMILES": "Cc1sc(C(=O)NC2COC2)cc1-n1cc(NC(=O)Nc2c(F)cccc2Cl)cn1", "setting": "10 µM", "remaining activity [%]": 99.8}
{"SMILES": "CN1CCc2cc(Nc3ncc(C4CC4)c(NCCCNC(=O)C4CCC4)n3)ccc2C1", "assay": "radiometric", "setting": "1 µM", "remaining activity [%]": 3}
{"SMILES": "COc1cc(Nc2cnc(C#N)c(O[C@H](C)CN(C)C)n2)ncc1-c1cnn(C)c1", "assay": "radiometric", "setting": "1 µM", "remaining activity [%]": 111}
{"SMILES": "Cn1c(=O)n(-c2ccc(C(C)(C)C#N)cc2)c2c3cc(-c4cnc5ccccc5c4)ccc3ncc21", "setting": "10 µM", "remaining activity [%]": 86}
{"SMILES": "COc1cc(Cl)c(C(=O)N[C@@H](CN[C@H]2CC[C@@H](N)CC2)Cc2ccc(C#N)cc2)cc1-c1ccc(CN[C@H](C)c2ccc(C)cc2)o1", "setting": "1 µM", "remaining activity [%]": 98}
